Data on 16 compounds can be found in ChEMBL document CHEMBL1132944, “Poly(N-acryl amino acids): a new class of biologically active polyanions” (2000).

What all share (format): functional
Assay [1] is described as follows: Anti-coagulation activity evaluated as activated partial thromboplastin time (APTT) of the non-sulfated compound determined for 25 ug/mL in pooled normal plasma. An outline of the steps:
(§1)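 Activated partial thromboplastin time was measured in pooled normal human plasma with a commercial liquid silica-activator APTT kit. Polymer was added to the plasma, and clotting time was recorded in seconds. Plasma without polymer served as the control, and heparin was the positive control.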

Assay [2] in a line: Anti-coagulation activity evaluated as activated partial thromboplastin time (APTT) of the sulfated compound determined for 25 ug/mL in pooled normal plasma. An outline of the steps:
as §1

Assay [3] can be described thus: Anti-coagulation activity evaluated as activated partial thromboplastin time (APTT) determined for 25 ug/ml in pooled normal plasma. An outline of the steps:
as §1

Assay [4] is described as follows: Anti-coagulation activity evaluated as activated partial thromboplastin time (APTT) determined for 250 ug/ml in pooled normal plasma. An outline of the steps:
as §1

Each structure is given as a SMILES string.

For `CCC(C)C(=O)N[C@H](Cc1ccc(OS(=O)(=O)[O-])cc1)C(=O)[O-].[Na+].[Na+]` (stereo partly drawn), the APTT in assay [1] worked out at 35 s; in assay [2], 45 s. In assay [3], `CCC(C)C(=O)NCC(=O)O` (stereo not drawn) came in with an APTT of 40 s.

As to `CCC(C)C(=O)N[C@H](Cc1ccccc1)C(=O)[O-].[Na+]` (stereo partly drawn), the APTT turned out to be 56 s in assay [3] and 109 s in assay [4]. Regarding `CCC(C)C(=O)N[C@H](Cc1ccc(O)cc1)C(=O)[O-].[Na+]` (stereo partly drawn), the APTT in assay [3] amounted to 32 s. Still for that read-out and setting: in the case of `CCC(C)C(=O)N[C@H](CCCCN)C(=O)[O-].[Na+]` (stereo partly drawn) it was 33 s.

As to `CCC(C)C(=O)N[C@H](CCC(=O)[O-])C(=O)[O-].[Na+].[Na+]` (stereo partly drawn), the APTT in assay [3] is 56 s; in assay [4], 75 s. For `CCC(C)C(=O)N1CCC[C@@H]1C(=O)[O-].[Na+]` (stereo partly drawn), in that order: 55 s and 109 s. Compound `CCC(C)C(=O)N[C@H](CC(C)C)C(=O)[O-].[Na+]` (stereo partly drawn) registered an APTT in assay [3] of 36 s. Still for that read-out and setting: in the case of `CCC(C)C(=O)N[C@H](CO)C(=O)O` (stereo partly drawn) it was 39 s. With `CCC(C)C(=O)N[C@H](COS(=O)(=O)[O-])C(=O)[O-].[Na+].[Na+]` (stereo partly drawn), the APTT in assay [1] is 32 s; in assay [2], 35 s. The compound `CCC(C)C(=O)N[C@H](Cc1c[nH]cn1)C(=O)[O-].[Na+]` (stereo partly drawn) registered an APTT in assay [3] of 30 s. Regarding `CCC(C)C(=O)N1CC[C@H](OS(=O)(=O)O)C1` (stereo partly drawn), the values for the APTT in assay [1] and in assay [2] were 39 s and 32 s, respectively.

As for `CCC(C)C(=O)N[C@@H](C(=O)[O-])C(C)(C)C.[Na+]` (stereo partly drawn), the APTT in assay [3] is given as 36 s. For the compound `CCC(C)C(=O)N1C[C@@H](OS(=O)(=O)O)C[C@@H]1C(=O)O` (stereo partly drawn), the APTT in assay [1] is 37 s; in assay [2], 100 s.

Consider `CCC(C)C(=O)N1C[C@@H](O)C[C@@H]1C(=O)O` (relative stereo), for which, in assay [3], the APTT amounted to 37 s.

In the case of `CCC(C)C(=O)N1C[C@H](O)C[C@@H]1C(=O)O` (relative stereo), in assay [3], the APTT amounted to 35 s.
